Measured values: ChEMBL document CHEMBL1136139, “The design, synthesis and evaluation of novel HIV-1 protease inhibitors with high potency against PI-resistant viral strains” (Bioorg Med Chem Lett, 2003)

Columns and labels:
[1] = Oral bioavailability in dog (dose 10 mg/kg); type: ADME, organism-based, Canis lupus familiaris; conditions: in vivo
How it was run: (§1)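 Dogs dosed both intravenously (2 mg/kg) and orally (10 mg/kg). Cmax, half-life, plasma clearance (mL/min/kg) and oral bioavailability (%) were derived from plasma drug levels. The study was IACUC-approved.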

[2] = In vitro intrinsic clearance in human liver microsome; type: ADME; conditions: liver microsomes
How it was run: (§2)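 The compound was incubated with liver microsomes from rat, dog, rhesus and human. Metabolic stability was expressed as intrinsic clearance scaled to mL/min/kg.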

[3] = target: Cytochrome P450 2D6 (Homo sapiens, UniProt P10635); assay: Inhibition of human liver microsome Cytochrome P450 2D6; type: ADME, microsomes
[4] = test system: MT4; assay: Ability to inhibit spread of viral infection in MT-4 human T-lymphoidcell infected by PI-resistant HIV-1 (strain V-18C); type: functional; conditions: read-out: CIC95
How it was run: (§3)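 MT4 human T-lymphoid cells infected with HIV-1, either wild-type NL4-3 or engineered PI-resistant constructs (4X, K-60C, V-18C, Q-60C) carrying varied patterns of multiple PI resistance mutations; spread of infection in culture followed. Value is CIC95, the compound concentration inhibiting at least 95% of infectious viral spread relative to untreated virus control culture.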

[5] = Plasma clearance after peroral administration at 10 mpk in dog; type: ADME, organism-based, Canis lupus familiaris; conditions: po, 10 mg/kg, read-out: Clp; how it was run: as §1
[6] = target: Human immunodeficiency virus type 1 protease (Human immunodeficiency virus 1, UniProt Q72874); assay: Inhibitory activity against HIV-1 Protease
[7] = Half life period was determine after peroral administration at 10 mpk in dog; type: ADME, organism-based, Canis lupus familiaris; conditions: in vivo, po, 10 mg/kg; how it was run: as §1
[8] = Cmax was determine after peroral administration at 10 mpk in dog; type: ADME, organism-based, Canis lupus familiaris; design: dose 10 mpk, route oral; conditions: in vivo, po, 10 mg/kg; how it was run: as §1
[9] = target: Cytochrome P450 3A4 (Homo sapiens, UniProt P08684); assay: Inhibition of human liver microsome Cytochrome P450 3A4
[10] = target: Cytochrome P450 2C9 (Homo sapiens, UniProt P11712); assay: Inhibition of human liver microsome Cytochrome P450 2C9; type: ADME, microsomes
[11] = test system: MT4; assay: Ability to inhibit spread of viral infection in MT-4 human T-lymphoidcell infected by PI-resistant HIV-1 (strain K-60C); type: functional; conditions: read-out: CIC95; how it was run: as §3
[12] = test system: MT4; assay: Ability to inhibit spread of viral infection in MT-4 human T-lymphoidcell infected by wild-type HIV-1(strain NL4-3); type: functional; conditions: read-out: CIC95; how it was run: as §3
[13] = test system: MT4; assay: Ability to inhibit spread of viral infection in MT-4 human T-lymphoidcell infected by PI-resistant HIV-1 (strain Q-60C); type: functional; conditions: read-out: CIC95; how it was run: as §3
[14] = test system: MT4; assay: Ability to inhibit spread of viral infection in MT-4 human T-lymphoidcell infected by PI-resistant HIV-1 (strain 4X Virus); type: functional; conditions: read-out: CIC95; how it was run: as §3
[15] = Half life period was determine after peroral administration at 10 mpk in Rhesus; type: ADME, organism-based, Macaca mulatta; conditions: rhesus monkey, in vivo, po, 10 mg/kg
How it was run: (§4)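 Rhesus monkeys were given 10 mg/kg orally and 2 mg/kg intravenously. Cmax, half-life, AUC, plasma clearance (mL/min/kg) and bioavailability (%) were taken from plasma concentration profiles.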

[16] = test system: Rhesus monkey; assay: Area under curve was determine after peroral administration at 10 mpk in Rhesus; type: ADME, organism-based, Macaca mulatta; conditions: in vivo, po, 10 mg/kg; how it was run: as §4
[17] = test system: Rattus norvegicus; assay: Area under curve was determine after peroral administration at 10 mpk in Rat; type: ADME, organism-based; conditions: in vivo, po, 10 mg/kg
How it was run: (§5)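 Rats were dosed orally across 10–160 mg/kg (10, 20, 50, 160). The 10 mg/kg oral arm was paired with 5 mg/kg intravenous dosing. Cmax, AUC, half-life, plasma clearance (mL/min/kg) and bioavailability (%) were determined at each oral dose.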

[18] = Oral bioavailability after peroral administration at 160 mpk in Rat; type: ADME, organism-based; conditions: in vivo, 160 mg/kg; how it was run: as §5
[19] = Intrinsic clearance in Rhesus liver microsome; type: ADME, Macaca mulatta; conditions: rhesus monkey, liver microsomes; how it was run: as §2
[20] = Oral bioavailability after peroral administration at 20 mpk in Rat; type: ADME, organism-based; conditions: in vivo, 20 mg/kg; how it was run: as §5
[21] = Area under curve was determine after peroral administration at 50 mpk in Rat; type: ADME, organism-based; conditions: in vivo, po, 50 mg/kg; how it was run: as §5
[22] = Intrinsic clearance in dog liver microsome; type: ADME, Canis lupus familiaris; conditions: liver microsomes; how it was run: as §2
[23] = Intrinsic clearance in rat liver microsome; type: ADME; conditions: liver microsomes; how it was run: as §2
[24] = Half life period was determine after peroral administration at 10 mpk in Rat; type: ADME, organism-based; conditions: in vivo, po, 10 mg/kg; how it was run: as §5
[25] = Cmax was determine after peroral administration at 160 mpk in Rat; type: ADME, organism-based; design: dose 160 mpk, route oral; conditions: in vivo, po, 160 mg/kg; how it was run: as §5
[26] = Cmax was determine after peroral administration at 10 mpk in Rat; type: ADME, organism-based; design: dose 10 mpk, route oral; conditions: in vivo, po, 10 mg/kg; how it was run: as §5
[27] = Area under curve was determine after peroral administration at 160 mpk in Rat; type: ADME, organism-based; conditions: in vivo, po, 160 mg/kg; how it was run: as §5
[28] = Oral bioavailability after peroral administration at 50 mpk in Rat; type: ADME, organism-based; conditions: in vivo, 50 mg/kg; how it was run: as §5
[29] = Oral bioavailability in Rhesus monkey (dose 10 mg/kg p.o.); type: ADME, organism-based, Macaca mulatta; conditions: in vivo; how it was run: as §4
[30] = test system: Rattus norvegicus; assay: Plasma clearance after peroral administration at 10 mpk in Rat; type: ADME, organism-based; conditions: in vivo, po, 10 mg/kg; how it was run: as §5
[31] = Oral bioavailability after peroral administration at 10 mpk in Rat; type: ADME, organism-based; conditions: in vivo, 10 mg/kg; how it was run: as §5
[32] = Area under curve was determine after peroral administration at 20 mpk in Rat; type: ADME, organism-based; conditions: in vivo, po, 20 mg/kg; how it was run: as §5
[33] = test system: Rhesus monkey; assay: Plasma clearance after peroral administration at 10 mpk in Rhesus; type: ADME, organism-based, Macaca mulatta; conditions: in vivo, po, 10 mg/kg; how it was run: as §4
[34] = Cmax was determine after peroral administration at 10 mpk in Rhesus; type: ADME, organism-based, Macaca mulatta; design: dose 10 mpk, route oral; conditions: rhesus monkey, in vivo, po, 10 mg/kg; how it was run: as §4
[35] = Cmax was determine after peroral administration at 50 mpk in Rat; type: ADME, organism-based; design: dose 50 mpk, route oral; conditions: in vivo, po, 50 mg/kg; how it was run: as §5
[36] = Cmax was determine after peroral administration at 20 mpk in Rat; type: ADME, organism-based; design: dose 20 mpk, route oral; conditions: in vivo, po, 20 mg/kg; how it was run: as §5

Chain of Cytochrome P450 2C9 (P11712 whole entry): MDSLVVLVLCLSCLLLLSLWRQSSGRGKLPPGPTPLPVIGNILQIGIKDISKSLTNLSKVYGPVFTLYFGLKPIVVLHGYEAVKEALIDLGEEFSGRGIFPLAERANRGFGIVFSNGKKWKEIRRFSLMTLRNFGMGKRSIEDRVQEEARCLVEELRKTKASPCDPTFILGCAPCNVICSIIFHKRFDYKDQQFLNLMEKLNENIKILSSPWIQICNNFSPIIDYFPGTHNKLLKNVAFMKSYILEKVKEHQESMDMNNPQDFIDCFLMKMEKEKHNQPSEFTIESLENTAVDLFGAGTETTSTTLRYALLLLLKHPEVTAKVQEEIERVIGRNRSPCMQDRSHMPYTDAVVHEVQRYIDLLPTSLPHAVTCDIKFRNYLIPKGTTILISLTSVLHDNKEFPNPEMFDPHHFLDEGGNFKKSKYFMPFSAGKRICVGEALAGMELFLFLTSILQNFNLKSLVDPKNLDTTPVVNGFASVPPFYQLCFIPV
Chain of Cytochrome P450 3A4 (P08684 whole entry): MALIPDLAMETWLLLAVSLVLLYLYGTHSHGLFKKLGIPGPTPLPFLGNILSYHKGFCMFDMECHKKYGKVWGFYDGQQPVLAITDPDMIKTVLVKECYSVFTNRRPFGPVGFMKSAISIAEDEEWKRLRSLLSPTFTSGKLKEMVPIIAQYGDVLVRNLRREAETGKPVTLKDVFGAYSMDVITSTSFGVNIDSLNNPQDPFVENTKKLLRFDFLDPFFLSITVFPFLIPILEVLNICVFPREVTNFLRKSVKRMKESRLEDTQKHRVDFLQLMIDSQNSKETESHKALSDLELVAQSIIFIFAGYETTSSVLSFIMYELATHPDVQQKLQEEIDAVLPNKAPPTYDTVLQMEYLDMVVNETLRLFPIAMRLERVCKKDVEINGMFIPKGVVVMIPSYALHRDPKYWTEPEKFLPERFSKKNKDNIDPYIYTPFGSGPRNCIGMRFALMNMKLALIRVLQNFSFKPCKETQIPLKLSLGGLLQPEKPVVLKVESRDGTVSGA
Chain of Cytochrome P450 2D6 (P10635 whole entry): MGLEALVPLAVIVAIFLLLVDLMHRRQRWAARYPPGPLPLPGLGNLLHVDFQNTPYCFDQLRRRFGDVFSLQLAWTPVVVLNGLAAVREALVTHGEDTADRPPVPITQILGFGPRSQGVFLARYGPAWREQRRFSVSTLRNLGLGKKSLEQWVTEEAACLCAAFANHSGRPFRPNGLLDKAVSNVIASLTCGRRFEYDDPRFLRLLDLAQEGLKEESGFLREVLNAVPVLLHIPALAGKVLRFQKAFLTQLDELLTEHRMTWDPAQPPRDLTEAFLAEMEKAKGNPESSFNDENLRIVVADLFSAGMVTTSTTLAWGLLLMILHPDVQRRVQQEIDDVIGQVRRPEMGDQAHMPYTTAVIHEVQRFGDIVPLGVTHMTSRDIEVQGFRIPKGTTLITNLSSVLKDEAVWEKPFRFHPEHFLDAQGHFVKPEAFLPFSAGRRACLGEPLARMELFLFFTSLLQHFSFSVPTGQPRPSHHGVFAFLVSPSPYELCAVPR

CC(C)(c1ncc(-c2cnccc2Cl)o1)N1CCN(C[C@@H](O)C[C@@H](Cc2ccccc2)C(=O)N[C@H]2c3ccccc3OC[C@H]2O)[C@H](C(=O)NCC(F)(F)F)C1
bioavailability [1]: 8%
CLint scaled [2]: 35 mL/min/kg
IC50 [3]: 4170 nM
IC95 [4]: 31 nM
CL/F [5]: 19 mL/min/kg
IC50 [6]: 0.02 nM
half-life [7]: 1.53 h
Cmax [8]: 1000 nM
IC50 [9]: 40 nM
IC50 [10]: 21000 nM
IC95 [11]: 16 nM
IC95 [12]: ≤ 8 nM

O=C(N[C@H]1c2ccccc2OC[C@H]1O)[C@H](Cc1ccccc1)C[C@H](O)CN1CCN(Cc2ccc(-c3ccccn3)o2)C[C@H]1C(=O)NCC(F)(F)F
IC95 [4]: 15 nM
IC50 [6]: 0.05 nM
IC95 [11]: 31 nM
IC95 [13]: 15 nM
IC95 [12]: ≤ 8 nM

O=C(N[C@H]1c2ccccc2OC[C@H]1O)[C@H](Cc1ccccc1)C[C@H](O)CN1CCN(Cc2ncc(-c3ccncc3)o2)C[C@H]1C(=O)NCC(F)(F)F
IC95 [14]: 62 nM
IC95 [4]: 125 nM
IC50 [6]: 0.1 nM
IC95 [11]: 125 nM
IC95 [13]: 250 nM
IC95 [12]: 23 nM

CC(C)(c1ncc(-c2ccccn2)o1)N1CCN(C[C@@H](O)C[C@@H](Cc2ccccc2)C(=O)N[C@H]2c3ccccc3OC[C@H]2O)[C@H](C(=O)NCC(F)(F)F)C1
CLint scaled [2]: 500 mL/min/kg
IC50 [3]: 22200 nM
IC95 [4]: 62 nM
IC50 [6]: 0.04 nM
IC50 [9]: 5000 nM
IC50 [10]: 28000 nM
IC95 [11]: 31 nM
IC95 [13]: 15 nM
IC95 [12]: ≤ 8 nM

O=C(N[C@H]1c2ccccc2OC[C@H]1O)[C@H](Cc1ccccc1)C[C@H](O)CN1CCN(Cc2ncc(-c3cccnc3)o2)C[C@H]1C(=O)NCC(F)(F)F
IC95 [14]: 62 nM
IC95 [4]: 250 nM
IC50 [6]: 0.14 nM
IC95 [11]: 125 nM
IC95 [13]: 125 nM
IC95 [12]: 27 nM

CC(C)(c1ncc(-c2cccnc2)o1)N1CCN(C[C@@H](O)C[C@@H](Cc2ccccc2)C(=O)N[C@H]2c3ccccc3OC[C@H]2O)[C@H](C(=O)NCC(F)(F)F)C1
bioavailability [1]: 10%
CLint scaled [2]: 27 mL/min/kg
IC50 [3]: 10500 nM
IC95 [4]: 125 nM
CL/F [5]: 21 mL/min/kg
IC50 [6]: 0.04 nM
half-life [7]: 1.57 h
Cmax [8]: 3800 nM
IC50 [9]: 110 nM
IC50 [10]: 33000 nM
IC95 [11]: 31 nM
IC95 [13]: 31 nM
IC95 [12]: ≤ 8 nM

CC(C)(C)NC(=O)[C@@H]1CN(Cc2cccnc2)CCN1C[C@@H](O)C[C@@H](Cc1ccccc1)C(=O)N[C@H]1c2ccccc2C[C@H]1O
IC95 [14]: 400 nM
IC95 [4]: > 1000 nM
IC95 [11]: > 1000 nM
IC95 [13]: > 1000 nM
IC95 [12]: 50 nM

COc1cncc(-c2cnc(C(C)(C)N3CCN(C[C@@H](O)C[C@@H](Cc4ccccc4)C(=O)N[C@H]4c5ccccc5OC[C@H]4O)[C@H](C(=O)NCC(F)(F)F)C3)o2)c1
half-life [15]: 1.22 h
AUC [16]: 0.12 µM·h
bioavailability [1]: 30%
AUC [17]: 0.03 µM·h
bioavailability [18]: 47.2%
CLint [19]: 120 mL/min/kg
CLint scaled [2]: 13 mL/min/kg
IC50 [3]: 8700 nM
bioavailability [20]: 9.2%
AUC [21]: 4.02 µM·h
IC95 [4]: 15 nM
CLint [22]: 67 mL/min/kg
CLint [23]: 87 mL/min/kg
CL/F [5]: 18 mL/min/kg
half-life [24]: 0.433 h
IC50 [6]: 0.02 nM
half-life [7]: 1.02 h
Cmax [25]: 6880 nM
Cmax [26]: 40 nM
AUC [27]: 15.7 µM·h
bioavailability [28]: 40.5%
Cmax [8]: 4300 nM
bioavailability [29]: 2.2%
IC50 [9]: 40 nM
Clp [30]: 104 mL/min/kg
bioavailability [31]: 1.5%
AUC [32]: 0.38 µM·h
IC50 [10]: 30000 nM
IC95 [11]: 15 nM
Clp [33]: 33 mL/min/kg
Cmax [34]: 100 nM
Cmax [35]: 3060 nM
IC95 [13]: 31 nM
IC95 [12]: ≤ 8 nM
Cmax [36]: 370 nM

O=C(N[C@H]1c2ccccc2OC[C@H]1O)[C@H](Cc1ccccc1)C[C@H](O)CN1CCN(Cc2ncc(-c3ccccn3)o2)C[C@H]1C(=O)NCC(F)(F)F
IC95 [14]: 31 nM
IC95 [4]: 125 nM
IC50 [6]: 0.13 nM
IC95 [13]: 125 nM
IC95 [12]: 23 nM
